The target in experiment [1] is T1, Fibroblast growth factor receptor 1 (Homo sapiens, UniProt P11362). Kind of experiment: Inhibition of N-terminal GST-tagged recombinant human FGFR1 (456 to 765 residues) expressed in baculovirus infected insect Sf21 cells after 25 mins using KKKSPGEYVNIEFG peptide substrate by scintillation counting analysis.
Target sequence in this assay (P11362 whole entry, the tested form may be a part): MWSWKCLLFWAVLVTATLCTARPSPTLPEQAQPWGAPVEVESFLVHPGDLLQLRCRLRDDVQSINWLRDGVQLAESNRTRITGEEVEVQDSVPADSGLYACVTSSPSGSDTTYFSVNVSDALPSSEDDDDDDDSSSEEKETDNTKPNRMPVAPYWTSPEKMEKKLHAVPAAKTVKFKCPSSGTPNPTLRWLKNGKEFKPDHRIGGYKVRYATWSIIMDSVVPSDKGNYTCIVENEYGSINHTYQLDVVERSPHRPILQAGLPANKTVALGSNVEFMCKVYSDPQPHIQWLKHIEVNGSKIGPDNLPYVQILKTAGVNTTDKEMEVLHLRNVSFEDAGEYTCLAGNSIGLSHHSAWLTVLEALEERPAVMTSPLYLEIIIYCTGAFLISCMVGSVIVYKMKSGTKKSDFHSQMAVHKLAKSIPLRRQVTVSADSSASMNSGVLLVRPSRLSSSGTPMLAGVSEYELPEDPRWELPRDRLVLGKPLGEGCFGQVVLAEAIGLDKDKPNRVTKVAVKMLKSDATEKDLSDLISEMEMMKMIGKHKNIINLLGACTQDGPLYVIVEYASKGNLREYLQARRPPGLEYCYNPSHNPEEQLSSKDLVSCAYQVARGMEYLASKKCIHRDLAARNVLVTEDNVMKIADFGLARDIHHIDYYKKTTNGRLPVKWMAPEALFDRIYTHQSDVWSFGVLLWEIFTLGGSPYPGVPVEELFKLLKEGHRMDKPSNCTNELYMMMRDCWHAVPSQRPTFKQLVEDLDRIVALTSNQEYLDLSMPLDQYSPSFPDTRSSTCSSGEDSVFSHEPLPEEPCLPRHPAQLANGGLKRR
A short description of experiment [2]: Cytotoxicity against human KG1 cells assessed as cell viability after 72 hrs by MTT assay. The note with it: KG-1, 72 h. For orientation: Formazan colour is commonly taken as a measure of viable cells.
For experiment [3], the system named is HEK293. Kind of experiment: Cytotoxicity against HEK293 cells assessed as cell viability after 72 hrs by MTT assay. As to conditions: Homo sapiens, HEK293, 72 h.
Experiment [4] addresses Angiopoietin-1 receptor (Homo sapiens) (UniProt Q02763). Kind of experiment: Inhibition of N-terminal His6-tagged recombinant human Tie2 residues 771-end expressed in baculovirus infected insect Sf21 cells assessed as residual activity at 10 uM. In short, it runs like this:
(§1)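 This is a seven-kinase selectivity panel run according to the enzyme supplier's (Millipore) protocols. The reaction mixture contained 100 µM ATP. Activity is reported as residual activity.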

Experiment [5] addresses Casein kinase 2 (Homo sapiens) (UniProt P67870+P68400+P19784+Q8NEV1). The experiment is described as follows: Inhibition of recombinant full length human Casein Kinase 2 expressed in insect Sf21 cells assessed as residual activity at 10 uM. In short, it runs like this: as §1
Experiment [6] concerns the target T1, Fibroblast growth factor receptor 1. Kind of experiment: Inhibition of N-terminal GST-tagged recombinant human FGFR1 (456 to 765 residues) expressed in baculovirus infected insect Sf21 cells assessed as residual activity at 10 uM. In short, it runs like this:
as §1
Target sequence in this assay (P11362 22-822 limits assumed): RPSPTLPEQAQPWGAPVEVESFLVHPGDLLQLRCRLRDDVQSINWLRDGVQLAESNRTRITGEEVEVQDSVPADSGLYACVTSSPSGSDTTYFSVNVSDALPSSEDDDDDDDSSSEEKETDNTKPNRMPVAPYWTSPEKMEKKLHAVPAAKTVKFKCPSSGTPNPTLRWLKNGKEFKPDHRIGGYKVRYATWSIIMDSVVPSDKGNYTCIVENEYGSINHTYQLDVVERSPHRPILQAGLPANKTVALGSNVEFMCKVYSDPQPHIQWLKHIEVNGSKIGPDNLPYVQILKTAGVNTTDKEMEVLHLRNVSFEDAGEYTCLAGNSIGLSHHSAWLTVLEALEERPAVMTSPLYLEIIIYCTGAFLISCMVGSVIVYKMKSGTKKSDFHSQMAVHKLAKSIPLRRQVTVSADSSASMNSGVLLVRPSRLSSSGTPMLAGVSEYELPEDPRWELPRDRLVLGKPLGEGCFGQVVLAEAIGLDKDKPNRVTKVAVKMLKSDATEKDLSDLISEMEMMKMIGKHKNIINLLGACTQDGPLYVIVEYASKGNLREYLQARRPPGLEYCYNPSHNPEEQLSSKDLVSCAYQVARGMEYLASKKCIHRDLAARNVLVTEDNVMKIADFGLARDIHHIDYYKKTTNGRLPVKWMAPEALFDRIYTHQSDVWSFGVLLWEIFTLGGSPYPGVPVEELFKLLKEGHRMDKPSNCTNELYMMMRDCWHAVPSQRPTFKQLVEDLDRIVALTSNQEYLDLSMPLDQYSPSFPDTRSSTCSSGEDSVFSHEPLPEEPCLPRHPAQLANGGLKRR

The target in experiment [7] is T2, Mitogen-activated protein kinase kinase kinase 5 (Homo sapiens) (UniProt Q99683).
T2 sequence (whole entry): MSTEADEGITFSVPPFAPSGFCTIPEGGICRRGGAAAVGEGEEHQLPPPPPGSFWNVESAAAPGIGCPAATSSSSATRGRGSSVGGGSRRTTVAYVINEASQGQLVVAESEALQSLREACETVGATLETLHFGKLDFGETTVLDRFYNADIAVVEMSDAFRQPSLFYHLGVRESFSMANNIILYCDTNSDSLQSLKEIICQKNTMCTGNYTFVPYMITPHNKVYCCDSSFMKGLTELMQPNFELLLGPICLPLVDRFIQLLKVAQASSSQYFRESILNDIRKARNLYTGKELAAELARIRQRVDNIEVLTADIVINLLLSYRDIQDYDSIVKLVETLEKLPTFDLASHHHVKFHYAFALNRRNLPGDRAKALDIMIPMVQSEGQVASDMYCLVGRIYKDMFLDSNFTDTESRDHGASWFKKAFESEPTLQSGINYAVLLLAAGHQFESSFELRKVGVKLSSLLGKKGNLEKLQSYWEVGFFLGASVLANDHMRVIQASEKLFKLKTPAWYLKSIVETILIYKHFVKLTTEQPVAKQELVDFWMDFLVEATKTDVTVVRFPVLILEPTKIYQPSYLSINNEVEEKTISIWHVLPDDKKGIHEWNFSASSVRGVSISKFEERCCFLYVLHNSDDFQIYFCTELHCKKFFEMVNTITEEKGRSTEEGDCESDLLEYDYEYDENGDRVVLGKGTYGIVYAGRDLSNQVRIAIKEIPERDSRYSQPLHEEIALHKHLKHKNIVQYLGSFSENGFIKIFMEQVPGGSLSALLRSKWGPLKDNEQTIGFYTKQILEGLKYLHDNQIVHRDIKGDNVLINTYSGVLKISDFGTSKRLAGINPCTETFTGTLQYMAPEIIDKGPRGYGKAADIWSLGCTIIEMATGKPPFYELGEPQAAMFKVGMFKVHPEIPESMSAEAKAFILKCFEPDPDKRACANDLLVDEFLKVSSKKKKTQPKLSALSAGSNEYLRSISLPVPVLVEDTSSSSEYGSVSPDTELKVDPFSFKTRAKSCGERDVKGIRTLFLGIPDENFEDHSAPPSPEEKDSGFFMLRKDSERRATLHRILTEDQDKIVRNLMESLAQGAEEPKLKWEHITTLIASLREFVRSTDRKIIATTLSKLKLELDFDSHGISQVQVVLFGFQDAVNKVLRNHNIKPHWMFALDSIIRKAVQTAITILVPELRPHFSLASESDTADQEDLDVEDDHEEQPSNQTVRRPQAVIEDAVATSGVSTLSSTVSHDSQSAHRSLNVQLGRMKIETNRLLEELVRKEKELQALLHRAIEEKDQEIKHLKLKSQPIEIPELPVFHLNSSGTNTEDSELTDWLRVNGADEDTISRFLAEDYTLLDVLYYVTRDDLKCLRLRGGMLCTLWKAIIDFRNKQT
Kind of experiment: Inhibition of N-terminal GST/C-terminal His6-tagged recombinant human ASK1 (649 to 946 amino acids) expressed in Escherichia coli assessed as residual activity at 10 uM. In short, it runs like this:
as §1

The target of experiment [8] is T3, Aurora kinase A (Homo sapiens) (UniProt O14965).
T3 sequence (whole entry): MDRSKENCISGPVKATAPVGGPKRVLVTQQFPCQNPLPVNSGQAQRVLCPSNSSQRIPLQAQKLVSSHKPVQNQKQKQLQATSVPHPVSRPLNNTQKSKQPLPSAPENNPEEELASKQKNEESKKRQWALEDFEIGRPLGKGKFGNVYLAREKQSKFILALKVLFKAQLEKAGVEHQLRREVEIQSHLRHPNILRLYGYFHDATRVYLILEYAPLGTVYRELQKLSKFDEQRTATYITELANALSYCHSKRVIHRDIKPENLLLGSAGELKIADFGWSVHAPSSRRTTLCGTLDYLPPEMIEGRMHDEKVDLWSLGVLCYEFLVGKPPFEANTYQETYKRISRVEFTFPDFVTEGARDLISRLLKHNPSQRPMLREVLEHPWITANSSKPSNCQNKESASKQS
Kind of experiment: Inhibition of N-terminal His6-tagged recombinant full length human Aurora A expressed in Sf21 cells assessed as residual activity at 10 uM. In a few lines: as §1

For experiment [9], the target named is Mitogen-activated protein kinase 10 (Homo sapiens) (UniProt P53779). Kind of experiment: Inhibition of N-terminal His6 tagged recombinant full length human JNK3 expressed in Sf21 cells assessed as residual activity at 10 uM. In short, it runs like this:
as §1

The target of experiment [10] is Hepatocyte growth factor receptor (Homo sapiens) (UniProt P08581). The experiment is described as follows: Inhibition of N-terminal His6-tagged recombinant human c-Met residues 974-end expressed in baculovirus infected insect Sf21 cells assessed as residual activity at 10 uM. In a few lines: as §1
Chain of Hepatocyte growth factor receptor (Homo sapiens) (P08581 whole entry, the tested form may be a part): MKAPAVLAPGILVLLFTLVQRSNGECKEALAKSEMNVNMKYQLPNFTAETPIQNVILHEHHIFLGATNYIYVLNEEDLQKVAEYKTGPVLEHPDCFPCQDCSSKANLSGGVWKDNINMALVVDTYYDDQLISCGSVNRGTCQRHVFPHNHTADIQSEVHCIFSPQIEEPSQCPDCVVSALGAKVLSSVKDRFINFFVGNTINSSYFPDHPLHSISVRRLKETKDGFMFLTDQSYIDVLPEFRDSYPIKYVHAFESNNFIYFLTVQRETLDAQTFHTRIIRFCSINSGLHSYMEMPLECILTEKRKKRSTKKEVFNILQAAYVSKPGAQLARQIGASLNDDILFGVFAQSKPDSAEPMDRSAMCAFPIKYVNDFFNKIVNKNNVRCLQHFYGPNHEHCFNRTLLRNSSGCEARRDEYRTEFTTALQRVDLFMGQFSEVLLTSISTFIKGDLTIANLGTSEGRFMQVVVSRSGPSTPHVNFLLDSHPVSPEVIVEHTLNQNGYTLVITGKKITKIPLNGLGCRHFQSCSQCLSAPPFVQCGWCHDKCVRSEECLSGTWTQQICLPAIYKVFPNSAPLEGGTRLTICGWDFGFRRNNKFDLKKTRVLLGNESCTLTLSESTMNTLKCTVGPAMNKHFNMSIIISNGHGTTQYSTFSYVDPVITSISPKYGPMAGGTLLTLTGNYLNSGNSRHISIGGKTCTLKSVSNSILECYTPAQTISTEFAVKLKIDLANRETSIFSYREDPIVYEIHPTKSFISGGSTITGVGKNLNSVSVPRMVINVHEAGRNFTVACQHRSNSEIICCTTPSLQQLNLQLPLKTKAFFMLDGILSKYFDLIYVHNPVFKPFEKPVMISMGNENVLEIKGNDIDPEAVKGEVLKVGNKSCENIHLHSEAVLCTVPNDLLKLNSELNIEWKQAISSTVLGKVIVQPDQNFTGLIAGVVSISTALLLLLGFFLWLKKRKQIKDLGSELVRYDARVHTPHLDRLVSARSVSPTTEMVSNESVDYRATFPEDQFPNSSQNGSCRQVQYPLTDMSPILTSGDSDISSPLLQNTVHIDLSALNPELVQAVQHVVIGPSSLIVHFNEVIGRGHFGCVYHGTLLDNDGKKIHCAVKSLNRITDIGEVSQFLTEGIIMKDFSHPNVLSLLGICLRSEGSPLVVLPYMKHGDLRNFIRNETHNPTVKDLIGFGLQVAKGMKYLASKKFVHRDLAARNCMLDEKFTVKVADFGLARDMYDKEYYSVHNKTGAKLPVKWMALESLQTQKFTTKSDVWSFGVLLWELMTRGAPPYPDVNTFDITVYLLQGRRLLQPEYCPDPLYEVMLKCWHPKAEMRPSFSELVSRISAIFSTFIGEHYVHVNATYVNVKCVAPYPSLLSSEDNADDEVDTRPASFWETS

These results are taken from ChEMBL document CHEMBL3779808, “Design, synthesis and biological evaluation of 5-amino-4-(1H-benzoimidazol-2-yl)-phenyl-1,2-dihydro-pyrrol-3-ones as inhibitors of protein kinase FGFR1” (Bioorg Med Chem, 2016).

What is called IC50 is the midpoint of a concentration-inhibition curve.

Chain of Mitogen-activated protein kinase 10 (Homo sapiens) (P53779 whole entry): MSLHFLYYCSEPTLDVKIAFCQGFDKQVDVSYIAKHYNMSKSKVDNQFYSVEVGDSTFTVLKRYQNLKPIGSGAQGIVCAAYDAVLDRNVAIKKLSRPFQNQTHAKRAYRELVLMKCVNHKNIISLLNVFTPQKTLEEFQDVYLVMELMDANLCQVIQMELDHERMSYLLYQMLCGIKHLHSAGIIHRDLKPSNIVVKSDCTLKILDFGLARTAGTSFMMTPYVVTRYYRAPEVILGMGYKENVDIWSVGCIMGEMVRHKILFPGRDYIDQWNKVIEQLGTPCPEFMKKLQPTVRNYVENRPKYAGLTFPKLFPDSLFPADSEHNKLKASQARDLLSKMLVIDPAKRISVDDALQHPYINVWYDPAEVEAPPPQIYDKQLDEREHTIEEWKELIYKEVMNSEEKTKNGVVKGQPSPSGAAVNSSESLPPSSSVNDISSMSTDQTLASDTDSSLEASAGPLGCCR
Chain of Angiopoietin-1 receptor (Homo sapiens) (Q02763 whole entry, the tested form may be a part): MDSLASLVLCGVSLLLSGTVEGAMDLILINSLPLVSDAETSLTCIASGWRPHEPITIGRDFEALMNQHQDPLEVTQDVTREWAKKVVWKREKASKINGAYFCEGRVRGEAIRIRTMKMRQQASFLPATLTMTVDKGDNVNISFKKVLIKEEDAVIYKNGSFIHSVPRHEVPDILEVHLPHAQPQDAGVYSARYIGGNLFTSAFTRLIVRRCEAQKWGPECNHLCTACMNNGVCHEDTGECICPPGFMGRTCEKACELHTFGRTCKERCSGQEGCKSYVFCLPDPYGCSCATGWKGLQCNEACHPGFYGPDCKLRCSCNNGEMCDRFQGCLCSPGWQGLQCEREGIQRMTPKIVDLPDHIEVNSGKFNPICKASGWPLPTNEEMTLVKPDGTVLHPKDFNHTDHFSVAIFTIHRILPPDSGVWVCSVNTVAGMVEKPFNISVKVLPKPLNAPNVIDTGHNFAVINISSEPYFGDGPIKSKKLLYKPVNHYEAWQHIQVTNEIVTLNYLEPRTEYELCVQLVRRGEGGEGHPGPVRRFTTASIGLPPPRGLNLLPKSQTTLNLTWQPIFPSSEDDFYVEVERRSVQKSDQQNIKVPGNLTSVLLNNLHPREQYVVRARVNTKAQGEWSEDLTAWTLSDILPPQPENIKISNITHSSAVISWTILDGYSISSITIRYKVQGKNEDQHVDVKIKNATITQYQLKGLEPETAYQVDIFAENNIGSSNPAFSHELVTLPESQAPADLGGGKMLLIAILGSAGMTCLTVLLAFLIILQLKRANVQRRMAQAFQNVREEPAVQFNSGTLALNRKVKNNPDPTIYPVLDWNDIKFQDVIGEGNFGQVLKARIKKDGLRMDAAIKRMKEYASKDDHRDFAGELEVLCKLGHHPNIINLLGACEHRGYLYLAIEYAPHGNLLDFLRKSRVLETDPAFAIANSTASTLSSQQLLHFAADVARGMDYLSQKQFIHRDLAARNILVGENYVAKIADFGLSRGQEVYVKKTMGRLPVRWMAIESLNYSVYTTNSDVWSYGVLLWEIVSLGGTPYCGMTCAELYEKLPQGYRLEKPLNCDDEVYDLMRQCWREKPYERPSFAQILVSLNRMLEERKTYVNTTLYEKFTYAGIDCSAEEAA

Take `NC1=C(c2nc3ccccc3[nH]2)C(=O)CN1c1ccc(F)cc1`: in [1], the half-inhibitory concentration (IC50) is 27 µM.
For the molecule `NC1=C(c2nc3ccccc3[nH]2)C(=O)CN1c1ccccc1F`, the IC50 in [1] was over 30 µM.
Take `COc1ccc(N2CC(=O)C(c3nc4ccccc4[nH]3)=C2N)c(OC)c1`: the IC50 in experiment [1] is over 30 µM.
As for `COc1ccc(Cl)cc1N1CC(=O)C(c2nc3ccccc3[nH]2)=C1N`, the concentration for half-maximal inhibition (IC50) in experiment [2] and in experiment [3] was over 50 µM in each case.
Consider `Cc1ccc(N2CC(=O)C(c3nc4ccccc4[nH]3)=C2N)cc1`, for which the concentration for half-maximal inhibition (IC50) in experiment [1] is over 30 µM.
For `NC1=C(c2nc3ccccc3[nH]2)C(=O)CN1c1ccccc1`, the IC50 in experiment [1] was over 30 µM.
Take `Cc1cccc(N2CC(=O)C(c3nc4ccccc4[nH]3)=C2N)c1`: in experiment [1], the IC50 was over 30 µM.
Turning to `Cc1ccc2nc(C3=C(N)N(c4cccc(O)c4)CC3=O)[nH]c2c1`, the results for the IC50 in [2], in experiment [1] and in experiment [3] were 5.6 µM, 0.63 µM and over 50 µM, respectively. Further, the Activity in experiment [4] was found to be 92.7%; in experiment [5] it was 77.3%; in [6] it was 5%; in experiment [7], 91.6%; in experiment [8], 75.8%; in [9], 101%. The Activity in [10] stood at 92.5%.
For the molecule `NC1=C(c2nc3ccccc3[nH]2)C(=O)CN1c1cccc(O)c1`, the IC50 is 9.3 µM in experiment [2], 0.32 µM in experiment [1] and over 50 µM in experiment [3]. The Activity in [4] stood at 84.7%; in experiment [5], 81.4%; in experiment [6], 2.1%; in experiment [7], 95.7%; in [8], 85.8%; in experiment [9], 118%. Besides, the Activity in experiment [10] amounted to 128%.
With `CCOc1ccccc1N1CC(=O)C(c2nc3ccccc3[nH]2)=C1N`, the IC50 in [1] was over 30 µM.
Still for that read-out and setting: to `NC1=C(c2nc3ccccc3[nH]2)C(=O)CN1c1ccccc1Cl` belongs over 30 µM.
